Results as given in article PMC10973196 (Saudi Pharmaceutical Journal : SPJ, 2024).
≈ marks a conversion by molar mass, not a printed value.

Assays:
lung cancer cell (A549) = test: Cell viability; format: cell-based; conditions: Homo sapiens, A549, 48 h, read-out: IC50, cytotoxic activity
In short: (§1)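 Cells were seeded in 96-well plates, grown for 24 h, then exposed to test compounds at various concentrations for 48 h. MTT solution (5 mg/mL) was added for 2–4 h at 37 °C, and formazan absorbance was read at 570 nm. Viability was expressed as treated/untreated absorbance ×100, and IC50 was fitted from viability dose-response curves.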

[1] = molecular target: SARS-CoV-2 main protease (Mpro) (Severe acute respiratory syndrome coronavirus 2, UniProt P0DTD1); test: biochemical
Cell viability = format: cell-based; conditions: human, normal HUVEC cells
In short: as §1

SMILES	IC50 (lung cancer cell (A549))	IC50 [1]	IC50 at 48 h (Cell viability)
C[C@@H]1O[C@@H](Oc2cc3c(=O)oc4c(O)c(O)cc5c(=O)oc(c2O)c3c45)[C@H](O)[C@H](O)[C@H]1O [Compound 10, ellagic acid-2-O-α-L-rhamnopyranoside (eschweilenol C)]	> 100 µg/mL	22.3 µM	> 100 µg/mL
O=c1cc(-c2ccc(O)cc2)oc2cc(O)c([C@@H]3O[C@H](CO)[C@@H](O)[C@H](O)[C@H]3O)c(O)c12 [Compound 14, apigenin-6-C-β-D-glucoside (isovitexin)]	> 100 µg/mL	21.7 µM	> 100 µg/mL
COc1cccc2c1C(=O)c1c(O)c3c(c(O)c1C2=O)C[C@@](O)(C(=O)CO)C[C@@H]3O[C@H]1C[C@H](N)[C@H](O)[C@H](C)O1 [Doxorubicin, reference compound]	1.45 ± 0.05 µg/mL (≈ 2.67 µM)		2.5 ± 0.1 µg/mL (≈ 4.6 µM)
